# Measurements as given in ChEMBL document CHEMBL2203100, “Disubstituted quinazoline derivatives as a new type of highly selective ligands for telomeric G-quadruplex DNA” (Eur J Med Chem, 2012).
# Activity calls are given as the source filed them. The rule behind the calls is not given here.
# Columns and labels:
# Nucleic Acid [1] = test: Binding affinity to human fluorescent labeled oligonucleotide F21T telomeric G-quadruplex DNA assessed as change in melting temperature at 1 uM after 30 secs by FRET assay; format: nucleic-acid assay
# Nucleic Acid [2] = test: Binding affinity to hairpin fluorescent labeled oligonucleotide F10T duplex DNA assessed as change in melting temperature at 1 uM after 30 secs by FRET assay
# Nucleic Acid [3] = test: Binding affinity to human fluorescent labeled oligonucleotide F21T telomeric G-quadruplex DNA assessed as change in melting temperature at 1 uM by FRET assay in presence of duplex DNA competitor ds26; format: nucleic-acid assay
# Nucleic Acid [4] = test: Binding affinity to human telomeric HTG21 G-quadruplex DNA after 6 hrs by CD spectroscopy; format: nucleic-acid assay
# Summary of the method: (§1)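 HTG21 in 10 mM Tris-HCl pH 7.2 with 100 mM KCl was titrated with ligand at 0–5 mol equiv. Samples were heated to 95 °C, cooled slowly to room temperature and held at 4 °C for at least 6 h. CD was scanned at 230–450 nm in a 4 mm quartz cuvette with 1 nm bandwidth, 1 nm steps and 0.5 s per point.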
# HL-60 [5] = test: Induction of senescence in human HL60 cells assessed flattened cells measured every 4 days for 16 days by optical microscopy; format: functional, cell-based
# Summary of the method: (§2)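 After 16 days of long-term HL60 culture with ligand renewed every 4 days (1.25 µM shown, versus 0.1% DMSO), cells were fixed in 2% formaldehyde/0.2% glutaraldehyde for 15 min at room temperature. They were washed with PBS and stained overnight at 37 °C with X-gal (1 mg/mL). SA-β-Gal and enlarged or flattened morphology were scored by optical microscopy.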
# HL-60 [6] = test: Induction of telomere shortening in human HL60 cells at 0.625 uM after 16 days by telomeric restriction fragment length assay; format: functional, cell-based
# Summary of the method: (§3)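 HL60 cells were treated with ligand (0.625 or 1.25 µM) or 0.1% DMSO for 16 days. Genomic DNA was digested with HinfI/RsaI and run on a 0.8% agarose gel, then blotted to nylon and fixed at 120 °C for 20 min. The blot was hybridized with a DIG-labeled telomeric probe, bound with anti-DIG-alkaline phosphatase and detected by chemiluminescence.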
# HL-60 [7] = test: Induction of telomere shortening in human HL60 cells at 1.25 uM after 16 days by telomeric restriction fragment length assay; format: functional; summary of the method: as §3
# HL-60 [8] = test: Growth inhibition of human HL60 cells assessed as decrease in population doubling at 0.625 uM after 16 days; format: functional, cell-based
# HL-60 [9] = test: Induction of senescence in human HL60 cells assessed as beta galactosidase activity at 1.25 uM measured every 4 days for 16 days; format: functional, cell-based; summary of the method: as §2
# Nucleic Acid [10] = test: Binding affinity to human oligonucleotide telomeric HT6 G-quadruplex DNA at 0.5:1 ligand to quadruplex ratio by NMR spectroscopy; format: nucleic-acid assay
# Summary of the method: (§4)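 1H NMR titration at 400 MHz and 25 °C of 0.5 mM [d(TTAGGG)]4 in 90% H2O/10% D2O with 25 mM potassium phosphate (pH 7.0) and 150 mM KCl. Ligand:quadruplex ratios were 0, 0.25, 0.5, 1 and 2. Water was suppressed by Watergate. Shifts and broadening of DNA signals were followed. The oligonucleotide was HPLC-purified.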
# [11] = target: Telomerase reverse transcriptase (Homo sapiens, UniProt O14746); test: Inhibition of human telomerase in cell free system after 1 min by TRAP-LIG assay; conditions: in the assay text read “after 20 mins” for “after 1 min”
# Chain of Telomerase reverse transcriptase (O14746 whole entry): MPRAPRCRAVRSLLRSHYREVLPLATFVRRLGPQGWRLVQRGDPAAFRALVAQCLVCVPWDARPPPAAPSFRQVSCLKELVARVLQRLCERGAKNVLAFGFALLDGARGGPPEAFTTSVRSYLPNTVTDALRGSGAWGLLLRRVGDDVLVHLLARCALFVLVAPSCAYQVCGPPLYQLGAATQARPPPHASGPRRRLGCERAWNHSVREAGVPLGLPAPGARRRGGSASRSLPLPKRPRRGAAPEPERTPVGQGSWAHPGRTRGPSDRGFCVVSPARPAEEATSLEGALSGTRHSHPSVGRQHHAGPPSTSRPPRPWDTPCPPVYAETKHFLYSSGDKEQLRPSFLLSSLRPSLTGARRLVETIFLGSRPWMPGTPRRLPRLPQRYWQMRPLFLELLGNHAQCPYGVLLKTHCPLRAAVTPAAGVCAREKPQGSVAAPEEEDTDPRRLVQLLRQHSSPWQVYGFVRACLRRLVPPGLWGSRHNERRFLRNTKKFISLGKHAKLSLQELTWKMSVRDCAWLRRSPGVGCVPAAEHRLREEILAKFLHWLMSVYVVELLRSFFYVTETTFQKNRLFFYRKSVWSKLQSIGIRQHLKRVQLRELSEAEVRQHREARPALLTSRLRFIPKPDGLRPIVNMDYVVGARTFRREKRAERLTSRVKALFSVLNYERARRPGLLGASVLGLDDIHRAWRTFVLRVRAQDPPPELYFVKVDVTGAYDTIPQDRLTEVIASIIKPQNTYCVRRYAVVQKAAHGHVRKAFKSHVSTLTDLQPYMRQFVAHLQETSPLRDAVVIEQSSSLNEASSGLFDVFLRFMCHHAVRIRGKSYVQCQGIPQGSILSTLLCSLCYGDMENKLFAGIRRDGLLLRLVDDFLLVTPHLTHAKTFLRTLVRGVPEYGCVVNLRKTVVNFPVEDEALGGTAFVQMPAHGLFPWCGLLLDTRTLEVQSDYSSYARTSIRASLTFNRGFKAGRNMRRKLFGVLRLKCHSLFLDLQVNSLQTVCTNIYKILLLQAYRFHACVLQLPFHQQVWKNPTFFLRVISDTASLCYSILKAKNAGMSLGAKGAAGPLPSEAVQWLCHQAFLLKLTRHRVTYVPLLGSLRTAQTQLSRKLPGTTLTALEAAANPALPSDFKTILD
# Summary of the method: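 TRAP-LIG used 500 ng protein extract from exponentially growing MCF-7 cells to extend 0.1 µg TS primer. The buffer was 20 mM Tris-HCl pH 8.3, 68 mM KCl, 1.5 mM MgCl2, 1 mM EGTA and 0.05% Tween 20, with 125 µM dNTPs and BSA, plus ligand at various concentrations or none. After 20 min elongation and purification, products were amplified with ACX/TS primers and Taq for 35 cycles (94 °C 30 s, 61 °C 1 min, 72 °C 1 min).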
# HL-60 [12] = test: Induction of senescence in human HL60 cells assessed enlarged cells measured every 4 days for 16 days by optical microscopy; format: functional, cell-based; summary of the method: as §2
# Nucleic Acid [13] = test: Binding affinity to A3 site of human oligonucleotide telomeric HT6 G-quadruplex DNA by NMR spectroscopy; format: nucleic-acid assay; summary of the method: as §4
# Nucleic Acid [14] = test: Binding affinity to human biotinylated telomeric HTG21 G-quadruplex DNA assessed as equilibrium dissociation constant by SPR assay; format: nucleic-acid assay
# Summary of the method: (§5)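 Biotinylated HTG21 (d(GGG[TTAGGG]3)) or duplex DNA was folded in 50 mM Tris-HCl pH 7.2 with 100 mM KCl. About 1000 RU was captured on flow cells 1 and 2, with the third cell as blank. Six ligand concentrations from 0.15625 µM upward were injected for 150 s association and 300 s dissociation at 25 °C. KD came from global Langmuir fitting of the kinetics.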
# Nucleic Acid [15] = test: Binding affinity to human biotinylated duplex DNA assessed as equilibrium dissociation constant upto 10 to 20 uM by SPR assay; format: nucleic-acid assay; summary of the method: as §5
# Nucleic Acid [16] = test: Binding affinity to G4 site of human oligonucleotide telomeric HT6 G-quadruplex DNA by NMR spectroscopy; format: nucleic-acid assay; summary of the method: as §4
# Nucleic Acid [17] = test: Binding affinity to human oligonucleotide telomeric HT6 G-quadruplex DNA by NMR spectroscopy; format: nucleic-acid assay; summary of the method: as §4
# HL-60 [18] = test: Cytotoxicity against human HL60 cells assessed as cell viability after 48 hrs by MTT assay; format: functional, cell-based; conditions: HL-60, 48 h
# Summary of the method: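 HL60 cells were seeded at 1.0 × 10³ per well and exposed to a range of compound concentrations for 48 h at 37 °C in 5% CO2. MTT (5 mg/mL) was added for 4 h, formazan was dissolved in DMSO and OD was read at 570 nm. Each dose was run in triplicate, and IC50 was taken from mean OD versus concentration curves.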
# HL-60 [19] = test: Growth inhibition of human HL60 cells assessed as decrease in population doubling at 2.5 uM after 12 days; format: functional, cell-based
# HL-60 [20] = test: Cytotoxicity against human HL60 cells assessed as decrease in population doubling at 2.5 uM after 8 days; format: functional, cell-based
# HL-60 [21] = test: Growth inhibition of human HL60 cells assessed as decrease in population doubling at 1.25 uM after 12 days; format: functional, cell-based
# Nucleic Acid [22] = test: Binding affinity to human telomeric HTG21 G-quadruplex DNA after 6 hrs in presence of K+ ions by CD spectroscopy; format: nucleic-acid assay; summary of the method: as §1
SMILES,ΔTm (Nucleic Acid [1]) [°C],ΔTm (Nucleic Acid [2]) [°C],Activity (Nucleic Acid [3]),also measured
CN(C)CCCNc1nc(-c2ccc(Cl)cc2NC(=O)CCN2CCOCC2)nc2ccccc12,8.4,0.1,Active,–
CN(C)CCCNCCC(=O)Nc1cc(Cl)ccc1-c1nc(NCCCN(C)C)c2ccccc2n1,–,–,–,Activity (Nucleic Acid [4]): Active
CN(C)CCCNc1c2ccccc2nc2c1[nH]c1ccccc12,9.9,5.5,inactive,–
CCN(CC)CCC(=O)Nc1cc(Cl)ccc1-c1nc(NCCCN(C)C)c2ccccc2n1,14.4,0.1,–,–
CN(C)CCCNc1nc(-c2ccc(Cl)cc2NC(=O)CCN2CCN(C)CC2)nc2ccccc12,15.5,0.3,Active,Activity (HL-60 [5]): Active; Activity (HL-60 [6]): Active; Activity (HL-60 [7]): 1.2 kilobase; growth inhibition (GI) (HL-60 [8]): Active; Activity (HL-60 [9]): Active; Activity (Nucleic Acid [10]): Active; IC50 [11]: 7.4 µM; Activity (HL-60 [12]): Active; Activity (Nucleic Acid [13]): Active; Kd (Nucleic Acid [14]): 0.314 µM; Activity (Nucleic Acid [15]): inactive; Activity (Nucleic Acid [4]): Active; Activity (Nucleic Acid [16]): Active; Activity (Nucleic Acid [17]): Active; IC50 (HL-60 [18]): 9.6 µM; growth inhibition (GI) (HL-60 [19]): Active; Activity (HL-60 [20]): Active; growth inhibition (GI) (HL-60 [21]): Active
CN(C)CCCNc1nc(-c2ccc(Cl)cc2NC(=O)CCCN2CCN(C)CC2)nc2ccccc12,14.7,0.4,Active,IC50 [11]: 7.7 µM; Kd (Nucleic Acid [14]): 0.278 µM; Activity (Nucleic Acid [15]): inactive; Activity (Nucleic Acid [4]): Active
CN(C)CCCNc1nc(-c2ccc(Cl)cc2NC(=O)CNCCN2CCCC2)nc2ccccc12,10.4,0.3,–,–
CN(C)CCCNc1nc(-c2ccc(Cl)cc2NC(=O)CN2CCN(C)CC2)nc2ccccc12,10.1,0.3,Active,IC50 [11]: 29.3 µM; Kd (Nucleic Acid [14]): 2.11 µM; Activity (Nucleic Acid [15]): inactive; Activity (Nucleic Acid [22]): Active
CN(C)CCCNc1nc(-c2ccc(Cl)cc2N)nc2ccccc12,0.7,0.3,–,–

# Now from value to molecule, other results behind:
ΔTm (Nucleic Acid [1]) [°C],ΔTm (Nucleic Acid [2]) [°C],Activity (Nucleic Acid [3]),SMILES,also measured
3.9,0,Active,CN(C)CCCNc1nc(-c2ccc(Cl)cc2NC(=O)CN2CCOCC2)nc2ccccc12,–
5.4,0.2,–,CN(C)CCCNc1nc(-c2ccc(Cl)cc2NC(=O)CN2CCCCC2)nc2ccccc12,–
9.8,0.1,Active,CN(C)CCCNc1nc(-c2ccc(Cl)cc2NC(=O)CCCN2CCOCC2)nc2ccccc12,–
12.8,0.2,–,CN(C)CCCNc1nc(-c2ccc(Cl)cc2NC(=O)CCN2CCCC2)nc2ccccc12,–
11.6,0.2,–,CN(C)CCCNc1nc(-c2ccc(Cl)cc2NC(=O)CCCN2CCCCC2)nc2ccccc12,–
4.5,0.1,–,CCN(CC)CC(=O)Nc1cc(Cl)ccc1-c1nc(NCCCN(C)C)c2ccccc2n1,–
9.6,0.2,–,CN(C)CCCNc1nc(-c2ccc(Cl)cc2NC(=O)CNCCN2CCCCC2)nc2ccccc12,–
12.3,0.2,–,CCN(CC)CCCNCC(=O)Nc1cc(Cl)ccc1-c1nc(NCCCN(C)C)c2ccccc2n1,–
7.4,0.1,–,CN(C)CCCNc1nc(-c2ccc(Cl)cc2NC(=O)CN2CCCC2)nc2ccccc12,–
13,0.3,Active,CN(C)CCCNCC(=O)Nc1cc(Cl)ccc1-c1nc(NCCCN(C)C)c2ccccc2n1,Kd (Nucleic Acid [14]): 0.337 µM; Activity (Nucleic Acid [15]): inactive
11.8,0.2,–,CN(C)CCCNc1nc(-c2ccc(Cl)cc2NC(=O)CCN2CCCCC2)nc2ccccc12,–
